Published values collected from several papers.
Each line is one published result; the experiments were not run side by side.

SMILES | species | medium | route | dose | notes | bioavailability [%]
Oc1c(-n2ccnc2)cnn1-c1cc(N2CCCCC2)ncn1 | rat | plasma | oral | 30 mg/kg |  | 39
Cl.Clc1ccc2c(c1)nc(N1CCNCC1)n2Cc1ccccc1 | rat | plasma | oral | 5 mg/kg |  | 42
Cc1c(-c2ccccc2)cccc1N1C(=O)c2cc(CN[C@H](C(=O)O)C(C)O)c(OCc3cccc(C#N)c3)cc2C1=O (some centres unmarked) | Sprague-Dawley rat | plasma | oral | 50 mg/kg |  | 0.31
CCOC(=O)[C@@]12C[C@@H]1[C@@H](n1ccc3c(NC)nc(C#Cc4ccc(Cl)s4)nc31)[C@H](O)[C@@H]2O | male Sprague-Dawley rat | plasma | oral | 5 mg/kg |  | 92
N#Cc1ccc(Nc2nc(N)cc(Oc3c(F)cc(-c4ccc(C#N)cc4)cc3F)n2)cc1 | Sprague-Dawley rat | plasma | oral | 5 mg/kg |  | 6.51
CC[C@H](C)[C@H](NC(=O)[C@H](Cc1ccccc1)NC(=O)[C@H](CCC(=O)O)NC(=O)[C@H](CCCNC(=N)N)NC(=O)[C@H](C)NC(=O)[C@H](C)NC(=O)[C@H](CCC(N)=O)NC(=O)[C@H](CCC(=O)O)NC(=O)[C@H](CCC(=O)O)NC(=O)[C@H](CC(C)C)NC(=O)[C@H](Cc1ccc(O)cc1)NC(=O)[C@H](CO)NC(=O)[C@H](CO)NC(=O)[C@@H](NC(=O)[C@H](CC(=O)O)NC(=O)[C@H](CO)NC(=O)[C@@H](NC(=O)[C@H](Cc1ccccc1)NC(=O)[C@@H](NC(=O)CNC(=O)[C@H](CCC(=O)O)NC(=O)[C@H](C)NC(=O)CCc1c[nH]cn1)[C@@H](C)O)[C@@H](C)O)C(C)C)C(=O)N[C@@H](C)C(=O)N[C@@H](Cc1c[nH]c2ccccc12)C(=O)N[C@@H](CC(C)C)C(=O)N[C@H](C(=O)N[C@@H](CCCNC(=N)N)C(=O)NCC(=O)N[C@@H](CCCNC(=N)N)C(=O)N[C@@H](CCCCNC(=O)COCCOCCNC(=O)COCCOCCNC(=O)CC[C@H](NC(=O)CCCCCCCCCCCCCCCCC(=O)O)C(=O)O)C(=O)O)C(C)C | rat | plasma | subcutaneous | 20 nmol/kg |  | 38.7
Oc1c(-n2ccnn2)cnn1-c1cc(N2CCOCC2)ncn1 | rat | plasma | oral | 30 mg/kg |  | 34
C#Cc1cnc2nc(O)n(C(CC)CC)c2n1 | Sprague-Dawley rat | plasma | oral | 1 mg/kg |  | > 90
CNC(=O)c1cccc(-c2ccc(O[C@H]3O[C@H](CO)[C@@H](O)[C@H](O)[C@@H]3O)c(C)c2)c1 | male Sprague-Dawley rat | plasma | oral | 10 mg/kg | single dose | 1.34
N#Cc1ccc(-c2ccc(C[C@@H](C#N)NC(=O)[C@@H]3CCCCN3)cc2)cc1 | Sprague-Dawley rat | plasma | oral | 3 mg/kg |  | 80
Oc1c(Br)cc(Cl)c2cccnc12 | Sprague-Dawley rat | plasma | oral | 20 mg/kg |  | 39
COc1c(C#N)ccnc1N1C2CCC1CN(C(=O)c1cccnc1-n1cccn1)C2 | rat | plasma | oral | 30 mg/kg |  | 8.5
CC(C)(O)[C@H]1CC[C@H](Nc2ccc3ncc(-c4cccc(C(F)(F)F)c4)n3n2)CC1 | female Sprague-Dawley rat | plasma | oral | 40 mg/kg |  | 39
Cc1cn(-c2cc(NC(=O)c3cccc(-c4ccc5nc(NC(=O)C6CC6)sc5n4)c3)cc(C(F)(F)F)c2)cn1 | rat | serum | oral | 2 mg/kg |  | 4.7
COc1ccc2c(Cc3ccccc3F)c3n(c(=O)c2c1OC)CCc1cc2c(cc1-3)OCO2 | rat | plasma | oral | 5 mg/kg |  | 15
C=CC(=O)Nc1cc(Nc2nccc(Nc3cc(Cl)c(F)cc3C(C)(C)O)n2)c(OC)cc1N1CC[C@@H](N(C)C)C1 | Wistar rat | plasma | oral | 3 mg/kg |  | 39.6
Cn1cc(-c2cc(N3CCCS3(=O)=O)ccc2Oc2ccc(F)cc2F)c2c(F)c[nH]c2c1=O | Sprague-Dawley rat | plasma | oral | 3 mg/kg |  | 20 to 30
